Results taken from ChEMBL document CHEMBL4265907, “Design, synthesis and pharmacological evaluation of N4,N6-disubstituted pyrimidine-4,6-diamine derivatives as potent EGFR inhibitors in non-small cell lung cancer” (Eur J Med Chem, 2018).
Calls of active or inactive are those of the source. The calls are words filed in the database; no cut-off is given here.

Tests used:
[1] = tested on: NCI-H3255; experiment: Induction of apoptosis in human H3255 cells assessed as necrotic cells at 250 nM after 48 hrs by Annexin V-FITC/PI staining based flow cytometry (reference value: 7.06%); type: functional
[2] = target: Epidermal growth factor receptor (Homo sapiens, UniProt P00533); experiment: Inhibition of EGF-induced EGFR autophosphorylation at Y1068 residues in human A431 cells by Western blot method; type: cell-based
Procedure, shortened: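 Cell lysates prepared in protein lysis buffer and cleared at 12,000 g for 10 min at 4 °C. 50 μg protein per lane was run on a gel, transferred to PVDF and immunoblotted, with GAPDH as the loading control.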

[3] = tested on: NCI-H3255; experiment: Induction of apoptosis in human H3255 cells assessed as viable cells at 500 nM after 48 hrs by Annexin V-FITC/PI staining based flow cytometry (reference value: 87.9%); type: functional; settings: NCI-H3255, 48 h, read-out: Activity
[4] = tested on: A-431; experiment: Induction of apoptosis in human A431 cells assessed as viable cells at 250 nM after 48 hrs by Annexin V-FITC/PI staining based flow cytometry (reference value: 90.3%); type: functional; settings: A-431, 48 h, read-out: Activity
[5] = tested on: HCC827; experiment: Induction of apoptosis in human HCC827 cells assessed as early apoptotic cells at 500 nM after 48 hrs by Annexin V-FITC/PI staining based flow cytometry (reference value: 2.83%); type: functional
[6] = tested on: Mus musculus; experiment: In vivo inhibition of EGFR phosphorylation in tumor of BALB/C nude mouse xenografted with human PC9 cells at 15 to 30 mg/kg, ip qd administered for 19 days by immunoblot method; type: functional, organism-based

Epidermal growth factor receptor, sequence (P00533 whole entry): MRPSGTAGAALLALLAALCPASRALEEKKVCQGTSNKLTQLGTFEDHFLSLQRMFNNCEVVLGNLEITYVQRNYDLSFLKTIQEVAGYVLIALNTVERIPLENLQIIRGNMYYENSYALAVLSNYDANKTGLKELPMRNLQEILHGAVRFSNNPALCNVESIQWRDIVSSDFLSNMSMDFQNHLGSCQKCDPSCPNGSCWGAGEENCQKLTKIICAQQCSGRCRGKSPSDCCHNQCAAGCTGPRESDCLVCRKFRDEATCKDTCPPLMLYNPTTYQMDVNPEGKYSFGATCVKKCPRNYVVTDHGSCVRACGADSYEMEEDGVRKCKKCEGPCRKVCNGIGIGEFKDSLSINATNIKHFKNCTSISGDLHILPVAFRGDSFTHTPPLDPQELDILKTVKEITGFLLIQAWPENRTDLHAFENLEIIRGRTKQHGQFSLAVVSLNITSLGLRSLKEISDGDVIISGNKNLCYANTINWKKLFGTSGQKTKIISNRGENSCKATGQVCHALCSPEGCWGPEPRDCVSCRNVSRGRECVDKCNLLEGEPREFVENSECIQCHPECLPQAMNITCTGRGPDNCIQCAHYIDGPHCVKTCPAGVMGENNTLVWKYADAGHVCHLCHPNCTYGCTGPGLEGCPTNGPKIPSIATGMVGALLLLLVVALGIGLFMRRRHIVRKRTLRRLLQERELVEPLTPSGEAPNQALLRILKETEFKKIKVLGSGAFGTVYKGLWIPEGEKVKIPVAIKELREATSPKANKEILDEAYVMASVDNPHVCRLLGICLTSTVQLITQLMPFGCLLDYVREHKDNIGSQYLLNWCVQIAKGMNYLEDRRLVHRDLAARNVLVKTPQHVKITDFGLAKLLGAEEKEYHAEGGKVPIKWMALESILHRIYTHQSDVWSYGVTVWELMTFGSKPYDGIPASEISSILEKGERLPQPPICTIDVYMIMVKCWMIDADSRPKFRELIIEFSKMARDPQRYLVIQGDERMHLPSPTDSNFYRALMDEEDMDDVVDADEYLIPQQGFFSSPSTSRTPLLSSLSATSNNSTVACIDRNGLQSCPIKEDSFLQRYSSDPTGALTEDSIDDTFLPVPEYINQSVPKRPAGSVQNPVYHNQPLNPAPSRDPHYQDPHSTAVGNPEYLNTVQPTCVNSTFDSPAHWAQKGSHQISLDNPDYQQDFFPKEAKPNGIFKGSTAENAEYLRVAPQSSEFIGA

COc1cccc(Nc2cc(Nc3cc(OC)ccc3OC)ncn2)c1
Activity [1]: 4.27% | inhibition [2]: Dose-dependent effect | viability at 0.5 µM [3]: 78.2% | viability at 0.25 µM [4]: 79.3% | Activity [5]: 21.3% | inhibition [6]: Active
